Measured values pooled from the literature.
Lines come from different studies, so protocols differ.
Target: Ephrin type-A receptor 5 (EPHA5, Homo sapiens, UniProt P54756)

O=c1[nH]c2ccccc2n1C1CCN(Cc2ccc(-c3[nH]c4cc5ncnc5cc4nc3-c3ccccc3)cc2)CC1 has a remaining signal of 102% (cell-free assay; 0.5 µM).
For C#Cc1n[nH]c2c(-c3cn([C@@H](C)c4ccccn4)c(=O)[nH]c3=O)cc(F)cc12, the inhibition was 8.9% (enzyme activity; inhibitor; 0.1 µM).
Cn1cncc1[C@@](O)(COc1ccc(C#N)cc1-c1ccc(OC(F)(F)F)cc1)c1ccc(C#N)cc1 has a remaining binding of 67% (cell-free assay; competition with immobilised ligand; 1 µM).
C#Cc1n[nH]c2c(-c3cn([C@@H](C)c4ccccc4)c(=O)[nH]c3=O)cc(F)cc12 gave an inhibition of 5.4% (enzyme activity; inhibitor; 0.1 µM).
With Cn1cc(-c2cc(F)cc(N3CCn4c(cc5c4CCCC5)C3=O)c2CO)cc(Nc2ccc(N3CCN(C4COC4)CC3)cn2)c1=O the inhibition was 11% (enzyme activity; inhibitor; 0.1 µM).
With COc1cc(Nc2ncc(F)c(Nc3ccc4c(n3)NC(=O)C(C)(C)O4)n2)cc(OC)c1OC the inhibition was 64% (binding; competition with immobilised ligand; 10 µM).
For Cn1cc(-c2cccc(N3CCc4c(sc5c4CC(C)(C)C5)C3=O)c2CO)cc(Nc2ccncn2)c1=O, the inhibition was 1% (enzyme activity; inhibitor; 1 µM).
COc1ncccc1-c1cnn2ccc(N3CCN(C(=O)OC(C)C)CC3)nc12 gave a remaining binding of 100% (binding; competition with immobilised ligand; 1 µM).
For Cc1nn(C)cc1-c1nc2c(N3CCN(Cc4ccc(Cl)cc4)CC3)c(Cl)cnc2[nH]1, the remaining binding was 100% (binding; competition with immobilised ligand; 1 µM).
CC(C)(C)c1cc(C=C(C#N)C#N)cc(Br)c1O gave a remaining activity of 106% (enzyme activity; inhibitor; 0.5 µM).
